# An excerpt weighted towards active compounds, which were near 3.7% of everything screened.
# KCNK9 inh: blocks the human KCNK9 two-pore domain potassium channel. Q9NPC2. HEK293 KCNK9, FluxOR thallium flux fluorescence; stronger effect = lower value. B-score at 10 µM. actives 1.2% (n = 310,000). AID 488922;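 active = ratio B-score over 3 SD below the library mean, with starting fluorescence within 5 SD of its mean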;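 also: negative B-score means less thallium flux so channel inhibition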
# Target sequence (Q9NPC2 whole entry, looked up, the tested form may be a part): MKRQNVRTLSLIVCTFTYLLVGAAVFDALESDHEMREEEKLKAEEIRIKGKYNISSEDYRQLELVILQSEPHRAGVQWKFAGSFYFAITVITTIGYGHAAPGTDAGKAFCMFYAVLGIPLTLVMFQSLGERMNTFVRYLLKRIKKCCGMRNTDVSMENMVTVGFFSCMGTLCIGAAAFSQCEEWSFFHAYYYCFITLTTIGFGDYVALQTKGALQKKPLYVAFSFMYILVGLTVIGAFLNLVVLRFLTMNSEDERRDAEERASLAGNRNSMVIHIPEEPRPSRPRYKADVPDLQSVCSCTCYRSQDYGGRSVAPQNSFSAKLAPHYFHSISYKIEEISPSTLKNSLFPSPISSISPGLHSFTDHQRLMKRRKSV
# Kir21 block: blocks the mouse Kir2.1 inward-rectifier potassium channel. P35561. HEK293-Kir2.1, FluxOR thallium flux fluorescence; stronger effect = lower value. B-score at 10 µM. actives 0.85% (n = 310,000). AID 1672;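 active = fluorescence ratio B-score at or below minus 3 SD of library scores, with starting-brightness B-score within 2 SD, cut at about -4.2 in these data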;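 also: channel flux triggered by added potassium and thallium sulfate stimulus; B-score of peak minus minimum fluorescence over baseline after thallium stimulus; more negative B-score means stronger Kir2.1 block with less thallium influx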
# hERG protect: compounds protecting human hERG from proarrhythmic drug block; AID 1511; CHO-hERG, FluxOR thallium flux, dofetilide IC70 present; actives 0.51% (n = 310,000); activation (rescue from dofetilide block), less the hit threshold, % at 10 µM; Q12809;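 active = activation above the mean of controls blocked by dofetilide plus 5 SD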;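 also: thallium influx through hERG after potassium depolarization seen as dye fluorescence rise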
# KCNQ1 pot: potentiates or activates the human KCNQ1 potassium channel; P51787; B-score at 10 µM; actives 0.35% (n = 310,000); CHO-K1 KCNQ1, thallium flux FluxOR fluorescence; stronger effect = higher value; AID 2648;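 active = fluorescence ratio B-score, a plate-corrected score, at least three library SD, with initial intensity B-score within 5 SD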
#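 Schedule – 37 °C overnight plating, 90-min dark dye load, 20-min compound pretreatment · System – stable KCNQ1 CHO-K1 line · Probe or stimulus – thallium- and potassium-containing depolarizing buffer · Measured by – kinetic FluxOR fluorescence, 10 s baseline plus 110 s post-stimulus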
# KCNK3 block: human KCNK3 channel inhibition, primary screen; O14649; actives 0.84% (n = 340,000); CHO-KCNK3 thallium flux, FluxOR fluorescence; stronger effect = lower value; B-score at 10 µM;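 active = B-score under library mean minus 4 SD, starting fluorescence ratio at most library mean plus 5 SD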;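 also: more negative B-score means stronger inhibition of thallium flux through KCNK3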
# Target sequence (O14649 whole entry, looked up): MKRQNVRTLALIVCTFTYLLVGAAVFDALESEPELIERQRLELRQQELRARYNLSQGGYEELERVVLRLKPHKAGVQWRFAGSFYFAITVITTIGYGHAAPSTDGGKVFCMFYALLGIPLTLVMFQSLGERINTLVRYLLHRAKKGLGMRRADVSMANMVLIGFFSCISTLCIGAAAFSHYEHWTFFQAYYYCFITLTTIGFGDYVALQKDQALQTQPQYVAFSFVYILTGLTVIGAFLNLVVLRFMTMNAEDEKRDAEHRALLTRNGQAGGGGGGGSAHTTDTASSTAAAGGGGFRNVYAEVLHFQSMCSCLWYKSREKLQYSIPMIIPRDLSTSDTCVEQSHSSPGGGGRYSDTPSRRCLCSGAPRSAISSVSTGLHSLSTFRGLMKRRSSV
# KCNQ1 block: blocks the human KCNQ1 potassium channel; AID 2642; B-score at 10 µM; CHO-K1 KCNQ1, FluxOR thallium flux fluorescence; stronger effect = higher value; actives 1.3% (n = 310,000); P51787;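 active = compounds whose thallium flux B-score, printed positive for inhibition, exceeds three library SD while starting fluorescence stays within three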;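 also: channel opened by potassium depolarization with thallium stimulus after 20 min compound exposure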
# KCNQ1 block val: human KCNQ1 channel inhibition, validation assay | shares compounds with KCNQ1 block | KCNQ1 cell line, FluxOR thallium flux fluorescence | inhibition, % at 10 µM | actives 93% (n = 1,600);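 active = primary screen active, with duplicate mean exceeding buffer control mean plus 3 SD of buffer wells, cut at about 28% in these data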;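 also: 0% = buffer control ratio and 100% = XE991 inhibitor control ratio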
# CHO KCNQ1 ctr: KCNQ1 inhibitor counter-screen hit in parental CHO cells. shares compounds with KCNQ1 block. parental CHO-K1, FluxOR thallium flux fluorescence ratio; stronger effect = lower value; zero means no signal rise above baseline. fluorescence ratio (Tl flux) at 10 µM. actives 21% (n = 1,600);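 active = mean of duplicate thallium-flux fluorescence ratios in parental host cells more than 5 SD below the buffer control mean, cut at about 0.38 in these data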;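 also: ratio is peak minus minimum fluorescence divided by baseline fluorescence; actives read low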
# KCNQ1 ephys val: human KCNQ1 inhibition validated by electrophysiology; calls only at 10 µM; KCNQ1-CHO cells, automated patch clamp current; actives 20% (n = 490); shares compounds with KCNQ1 block; AID 624120;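 active = KCNQ1 current drop exceeding 3 SD of negative control wells, seen in both duplicate runs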;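 also: steady state current during a 2 s step from -80 to +40 mV; negative values mean current inhibition and positive values mean potentiation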
# KCNQ2 spec: KCNQ1 inhibitor that also blocks rat KCNQ2 channel; inhibition, % at 10 µM; shares compounds with KCNQ1 block; actives 71% (n = 1,600); KCNQ2 cells, FluxOR thallium flux fluorescence;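 active = mean percent inhibition of the KCNQ2 thallium signal more than 5 SD above the buffer-only control wells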;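 also: KCNQ2 expressed in CHO cells; 0% = buffer control wells and 100% = XE-991 inhibitor control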
# KCNQ1-KCNE1 inh: KCNQ1 inhibitor that also blocks human KCNQ1/KCNE1 channel; shares compounds with KCNQ1 block; KCNQ1/KCNE1 cells, FluxOR thallium flux fluorescence; inhibition, % at 10 µM; actives 77% (n = 1,600); AID 652147;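 active = mean percent inhibition of duplicate wells above the buffer-only control mean plus 3 SD of those controls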;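 also: 0% = buffer only wells and 100% = XE-991 inhibitor control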
# Numbers without * were called inactive; i = inactive; nt = no result shown; + = active, no number.
SMILES,KCNK9 inh,Kir21 block,hERG protect,KCNQ1 pot,KCNK3 block,KCNQ1 block,KCNQ1 block val,CHO KCNQ1 ctr,KCNQ2 spec,KCNQ1-KCNE1 inh,others
COc1ccccc1-c1c(C)nn2c(N3CCCCCC3)cc(C)nc12,i,0,-16.2,i,i,8*,0.0,0.491,84.7%*,i,
CC1(C)Cc2c(C#N)c(SCCOc3ccccc3)nc(N3CCOCC3)c2CO1,i,0.02,-21.2,i,-9.39*,7*,83.5*,0.449,65.3%*,164.5%*,
CCOc1cc(C(=O)Nc2ccc(C(=O)NCCN(CC)CC)cc2)ccc1OCC(=O)N1CCOCC1,nt,nt,nt,nt,i,nt,nt,nt,nt,nt,
Cc1nn(-c2ccccc2)c(Cl)c1/C=N/NC(=O)c1ccc(CNc2ccccc2)o1,i,-0.2,-8.9,i,i,i,nt,nt,nt,nt,
CCCC1CCC(c2ccc(C(N)=O)cc2)CC1 (stereo not drawn),i,0.51,-2.3,i,i,i,nt,nt,nt,nt,
COc1ccc(S(=O)(=O)NCC2CCCN(C(=O)CSC)C2)cc1 (stereo not drawn),i,0,-6.0,i,i,i,nt,nt,nt,nt,
Cc1cc(/C=N/NC(N)=S)c(O)c(/C=N/NC(N)=S)c1,i,-2.06,-12.8,i,i,i,nt,nt,nt,nt,
CCOC(=O)Cc1ccc(NC(=O)c2cccc([N+](=O)[O-])c2)cc1,i,0.03,1.7,i,i,i,nt,nt,nt,nt,
CC(C)(C)C(=O)Cn1c(=N)n(Cc2ccccc2)c2ccccc21,i,-0.19,-16.4,i,i,7*,86.0*,0.386,113.7%*,90.0%*,
COc1ccc(Oc2cc(C(F)(F)F)nc(N(C)C)n2)cc1,i,0.11,-10.5,i,i,i,nt,nt,nt,nt,
O=C(NCC1(c2ccccc2)CCCC1)c1cccc(Br)c1,i,0.91,-12.5,i,i,6*,106.5*,0.408,112.0%*,147.0%*,KCNQ1 ephys val=+
CN(C1CCCCC1)S(=O)(=O)c1ccc(NC(=O)c2ccc(Br)o2)cc1,-7.97*,-0.15,-8.8,i,i,7*,131.5*,0.415,115.3%*,193.0%*,KCNQ1 ephys val=i
COc1ccc(-c2csc3ncnc(N4CCN(S(=O)(=O)c5ccc(C(C)=O)cc5)CC4)c23)cc1,i,-0.08,-11.7,i,i,8*,67.0*,0.437,89.3%*,36.5%*,
COc1ccc(S(=O)(=O)Nc2ccccc2C(=O)Nc2nc(-c3ccc(F)cc3)cs2)cc1OC,i,-0.82,-20.4,i,i,9*,166.5*,0.318*,89.0%*,+,
CC(C)c1nc2sc3c(SCCN(C)C)ncnc3c2c2c1CCC2,nt,nt,nt,nt,i,nt,nt,nt,nt,nt,
COc1ccc(C)cc1NC(=O)CCCN1C(=S)NC(C)(C)CC1C (stereo not drawn),i,-0.63,-11.9,i,i,6*,0.0,0.482,i,i,
COc1ccc(/C=C2/Sc3ccc(C(=O)NCCCN4CCOCC4)cc3NC2=O)cc1OC,i,-1,-11.8,i,i,i,nt,nt,nt,nt,
Cc1cc(OCC(=O)Nc2ccncc2)ccc1Br,i,0.66,-14.4,i,i,13*,71.5*,0.544,i,i,
NCCOc1ccc(C23CC4CC(CC(C4)C2)C3)cc1,i,-4.73*,-21.6,i,i,7*,147.0*,0.642,i,i,KCNQ1 ephys val=+
CCCCn1c(N)c(N(CCC(C)C)C(=O)COC(=O)c2ccc3ccccc3c2)c(=O)[nH]c1=O,nt,nt,nt,nt,i,nt,nt,nt,nt,nt,
COc1cccc(CNCc2ccc(OC)cc2OC)c1,i,-1.88,-6.6,i,i,i,nt,nt,nt,nt,
CN1CCN(C2=Cc3ccc(Cl)cc3Sc3ccc(F)cc32)CC1,i,-0.5,-18.4,i,i,6*,173.0*,0.419,116.0%*,188.5%*,KCNQ1 ephys val=i
Fc1ccccc1OCCCCSc1ncccn1,i,1.16,-14.1,i,i,i,nt,nt,nt,nt,
COc1ccc(C(=O)C2CCCN(Cc3cccn3-c3ccccn3)C2)c(OC)c1 (stereo not drawn),i,-2.37,-10.2,i,i,6*,0.0,0.485,60.3%*,i,
COc1ccc(CCNCC(C)c2ccccc2)cc1 (stereo not drawn),i,-0.94,-6.5,i,i,i,nt,nt,nt,nt,
SMILES,KCNK9 inh,Kir21 block,hERG protect,KCNQ1 pot,KCNK3 block,KCNQ1 block,KCNQ1 block val,CHO KCNQ1 ctr,KCNQ2 spec,KCNQ1-KCNE1 inh,others
O=C1C=C(NC(=O)Nc2ccc(Cl)c(Cl)c2)CCC1,i,1.03,-17.8,i,i,13*,39.0*,0.51,i,i,
OC(COCc1ccc(Cl)cc1)CN1CCCCC1 (stereo not drawn),i,1.21,-1.3,i,i,i,nt,nt,nt,nt,
COc1ccc(C(=O)n2nc(C)cc2C)cc1OC,i,-0.3,-4.7,i,i,i,nt,nt,nt,nt,
CCCCNC(=O)Nc1ccccc1CC,i,-0.17,0.7,i,i,i,nt,nt,nt,nt,
CCOCCCN1C(=O)CN(C2CCC(C)CC2)C(=O)C1c1ccc(C)cc1 (stereo not drawn),i,-0.45,-6.4,i,i,i,nt,nt,nt,nt,
CC(C)NC(=O)N(C)C[C@H]1Oc2ccc(NS(=O)(=O)c3ccccc3)cc2C(=O)N([C@H](C)CO)C[C@H]1C,nt,nt,nt,nt,i,nt,nt,nt,nt,nt,
COc1c(S(=O)(=O)N2CCN(C)CC2)ccc(Cl)c1Cl,i,0.18,0.3,i,i,7*,0.0,0.486,i,56.0%*,
Cc1ccc2nc(SCC(=O)Nc3cc(C(C)(C)C)nn3-c3ccccc3)[nH]c2c1,i,0.73,-10.5,i,i,8*,95.5*,0.423,111.0%*,141.0%*,KCNQ1 ephys val=+
Cc1ccc(CCNC(=O)C2CCN(S(=O)(=O)c3ccc4nc5c(c(C(=O)O)c4c3)CCCC5)CC2)cc1,i,0.34,-8.3,i,i,i,nt,nt,nt,nt,

# Assay outcomes deposited in PubChem by Johns Hopkins Ion Channel Center.
